Assay outcomes deposited in PubChem BioAssay by SRMLSC.
H69AR growth 86K = proliferation blockers of H69AR lung cancer cells, primary screen, cell-based, human, 86K library; H69AR lung tumor viability, ATP luminescence, 72 h; stronger effect = lower value; viability, % at 10 µM; 85,000 tested, 6% active; AID 598, 2007;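 active = viability at or below 40%; inactive = viability above 40%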;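 note: multidrug resistant small cell line overexpressing MRP-1 efflux transporter; 100% = mean luminescence of untreated control wells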
bCat KO growth = primary screen for growth suppressors in beta-catenin knockout HCT116 cells (colon tumor, human) | 140,000 tested, 1.5% active | HCT116 beta-catenin knockout viability, CellTiter-Glo, 60 h; stronger effect = lower value | viability, % at 10 µM | AID 818, 2007;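 active = viability at or under a set limit, the compound median less 4 SD, cut at about 6% in these data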;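 note: 0% = Hyamine 1622 control at 20 µM and 100% = untreated cell control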
Lung fibro prol = antiproliferative effect on LL 47 fibroblasts – human, LL 47 cells, CellTiter-Glo luminescence, primary screen | LL 47 human lung fibroblast viability, ATP luminescence; stronger effect = lower value | viability, % at 10 µM | 85,000 tested, 1.1% active;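 active = viability at or below 50% in the single dose screen; inactive = viability above 50%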;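 note: compound exposure lasted 72 h before the ATP readout; 100% = median luminescence of untreated cell-only wells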
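Material: human lung fibroblast line LL 47, low passage; Evaluation: viability percentage against median untreated-cell control; Buffer or medium: 15% FBS in IMEM; Incubation: 72 h compound exposure at 37 °C after overnight plating; Dosing: 0.1% DMSO in all compound wells; Measured by: CellTiter-Glo luminescence.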
HUVEC inhibit = inhibitors of HUVEC proliferation, primary screen, cell-based, 384-well. AID 648, 2007. 86,000 tested, 1.1% active. CellTiter-Glo luminescence, 72 h; stronger effect = lower value. viability, % at 10 µM (by protocol);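 active = viability at or below 30%; inactive = viability above 30%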;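 note: 100% = median luminescence of DMSO-only cell control wells on each plate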
PTEN del growth = growth suppression of PTEN-null HCT116, primary screen, cell-based, CellTiter-Glo | HCT116 PTEN-null viability, 60 h; stronger effect = lower value | viability, % at 10 µM | AID 827, 2007 | 140,000 tested, 1.2% active;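 active = viability at or below a set limit, 4 SD under the median of all tested compounds, cut at about 3.7% in these data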;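 note: PTEN knockout HCT116 line with beta catenin targeted HCT116 as companion control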
* hit, by the source's call; / = no result given. Shown is part of a subset that was picked to be rich in hits.

SMILES | H69AR growth 86K | bCat KO growth | Lung fibro prol | HUVEC inhibit | PTEN del growth
Cc1ccc(CSc2nnc([C@@H]3CCCN3)o2)cc1 | 93 | 108 | 109 | 108 | 101
CCOc1ccc(NS(=O)(=O)c2ccc(OCC)c3ncccc23)cc1 | 16* | 43 | 76 | 66 | 42
CCOc1cc(C(=S)N2CCCCC2)ccc1OCC(=O)NCc1ccccc1 | 23* | 93 | 98 | 105 | 98
COCC(=O)n1nc(-c2ccc(Cl)cc2)nc1NCc1ccc(F)cc1 | 33* | 68 | 79 | 58 | 75
CCCOc1cccc(C(=O)N(Cc2cccs2)C2CCS(=O)(=O)C2)c1 (centres undefined) | 100 | 94 | 92 | 96 | 98
C=CCn1c(=O)/c(=C/c2ccc(Cl)cc2)s/c1=C(/C#N)c1nnc2n1CCCCC2 | 22* | 48 | 83 | 68 | 46
COc1ccccc1OCC(=O)OC/C(O)=C(\C#N)c1nc2ccccc2[nH]1 | / | 5.5* | / | / | 2.2*
Cc1cc(C)c2ccc(N)nc2c1O | 14* | 3.8* | 9.4* | 76 | 5
Cc1c(CCC(C)C)c(=O)n2c([nH]c3ccccc32)c1C#N | 31* | 81 | 90 | 74 | 76
O=C(Oc1ccccc1/C=C\C(=O)c1cc2ccccc2o1)c1ccccc1 | / | 2.3* | / | / | 2.4*
CCOC(=O)c1cnn(-c2ncnc3c2cnn3Cc2ccccc2)c1N | 26* | / | 92 | 20* | /
CCNc1ccc(C(=O)OCC)cc1NC(=O)c1cccc(S(=O)(=O)N(C)c2ccccc2)c1 | / | 72 | / | / | 67
CC(C)C(=O)Nc1cccc(C(=O)Nc2nnc(C(C)(C)C)s2)c1 | 70 | 109 | 100 | 108 | 102
CCn1c(SCC(=O)NC2CCCCC2)nc2c(c1=O)SC(C)C2 (centres undefined) | 39* | 100 | 94 | 90 | 91
Cc1ccc(SCC(=O)N2CCOCC2)cc1 | / | 91 | / | / | 99
Cc1ccc(C(=O)/C=C/C(=O)O)cc1 | / | 71 | / | / | 73
COC(C(=O)Nc1ccc(F)cc1)c1ccccc1 (centres undefined) | 88 | 97 | 102 | 84 | 95
COc1ccccc1C(=O)Nc1ccc(S(=O)(=O)N2CCc3ccccc32)cc1 | 95 | 83 | 107 | 107 | 79
COc1ccccc1C1CC(c2ccc(Br)cc2)=NN1C(=O)c1cccnc1 (centres undefined) | / | 31 | / | / | 31
CCOn1c(=O)c(-c2ccc(Cl)cc2)[n+]([O-])c2ccccc21 | 93 | 90 | 101 | 95 | 96
S=c1[nH]nc(COc2ccccc2)n1/N=C/c1cccnc1 | / | 93 | / | / | 96
COc1ccccc1N1CCN(CCCNC(=O)Nc2ccccc2C)CC1 | 99 | 88 | 95 | 120 | 87
COc1ccccc1Oc1coc2cc(OC(=O)N3CCOCC3)ccc2c1=O | 92 | 96 | 100 | 93 | 98
CCCC(=O)OCCNc1cc(SCCC(=O)OC)c2nonc2c1[N+](=O)[O-] | / | 87 | / | / | 95
CCOC(=O)c1ccccc1NC(=O)c1cccs1 | 95 | 88 | 95 | 80 | 85
SMILES | H69AR growth 86K | bCat KO growth | Lung fibro prol | HUVEC inhibit | PTEN del growth
COc1ccc(C(=O)NCCn2cc(SCC(=O)Nc3nnc(C)s3)c3ccccc32)cc1 | 59 | 94 | 101 | 82 | 81
COc1ccccc1NC(=O)CSc1nnnn1-c1ccc(C)cc1 | 83 | 86 | 101 | 88 | 103
CCOCCCNC(=O)NC12CC3CC(CC(C3)C1)C2 | 98 | 93 | 105 | 107 | 100
COC(=O)c1sc2nc(-c3ccccc3)nc(N3CCN(C)CC3)c2c1C | 71 | 58 | 80 | 46 | 58
CC12CC(c3ccccc3O1)N(C(=O)c1ccco1)C(=S)N2c1ccc(F)cc1 (centres undefined) | 6.4* | 66 | 87 | 60 | 55
Cc1c(C(=O)NC2CCCc3ccccc32)oc2ccc(S(=O)(=O)N3CCCC3)cc12 (centres undefined) | 35* | 64 | 65 | 51 | 56
O=C(O)c1ccccc1SC1CC(=O)N(C2CCCCC2)C1=O (centres undefined) | 36* | 82 | 98 | 95 | 82
CCOC(=O)c1sc2nc(SC)nc(-c3ccc(Cl)cc3)c2c1N | / | 45 | / | / | 39
Cc1ccc(-n2c(=O)cc(N3CCC(C)CC3)[nH]c2=O)cc1 | / | 90 | / | / | 88
C=CCn1c(O)c(N=NC(=S)Nc2cccc(C)c2)c2ccccc21 | 22* | 13 | 52 | 48 | 14
Cc1ccc(-c2nnc(Nc3ccccc3)c3ccccc23)cc1S(=O)(=O)NCC1CCCO1 (centres undefined) | / | 77 | / | / | 68
CSc1cc(-c2ccccc2)n(Cc2c(Cl)cccc2Cl)c(=O)c1C#N | 12* | 26 | 33* | 29 | 30
Cc1ccccc1Cn1cc(NC(=O)c2cc(-c3cccs3)on2)cn1 | 52 | 75 | 79 | 66 | 72
COc1ccccc1C1Nc2cccc3cccc(c23)N1 | 86 | 80 | 110 | 87 | 90
CCc1nc(SCC(=O)c2ccc(C)c(C)c2)n[nH]1 | 100 | 99 | 114 | 99 | 102
Cn1c2c(c(=O)n(C)c1=O)C(C(F)(F)F)(C(F)(F)F)N=C(c1ccc(Cl)cc1)N2 | / | 3.0* | / | / | 4
CCOC(=O)CCc1n[nH]c(=O)[nH]c1=O | 95 | 96 | 105 | 96 | 95
CCOc1cc2[nH]c(=S)n(CCc3ccc(OC)c(OC)c3)c(=O)c2cc1OCC | 3.0* | 20 | 17* | 16* | 36
CC1(C)Cc2c(C#N)c(SCc3ccccc3)nc(N3CCOCC3)c2CO1 | 44 | 87 | 77 | 80 | 73
Cc1ccc(C(=O)Oc2cccc(NC(=O)c3cccs3)c2)cc1S(=O)(=O)N1CCOCC1 | / | 100 | / | / | 82
CCN(CC)S(=O)(=O)c1cccc(-c2nnc(SCCCC(=O)c3ccccc3)o2)c1 | 32* | 69 | 105 | 85 | 74
O=C(CN1CCC(NC(=O)c2ccccc2F)CC1)NCc1ccc(F)cc1 | 3.2* | 91 | 102 | 89 | 87
O=C(Cn1nnc(-c2ccccc2NC(=O)c2cccs2)n1)Nc1ccccc1 | 15* | 61 | 86 | 59 | 52
